The record followed here is ChEMBL document CHEMBL1140978, “Synthesis and preliminary antibacterial evaluation of simplified thiomarinol analogs” (2009).

Where a name gives a salt, the structure may show the parent alone. Active and inactive are the calls of the source. The rule behind the calls is not given here.

Format in all cases: functional
Test [1] has as its system Staphylococcus aureus. Kind of test: Antimicrobial activity against Staphylococcus aureus ATCC 25923 at 0.0172 uM after 17 hrs by disk diffusion assay. The note with it: for zone of inhibition at 0.0172 µM: ATCC 25923, 17 h, read-out: IZ. The procedure, abridged: (§1)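 Disk diffusion per CLSI M2-A8. S. aureus grown on trypticase soy agar; five fresh colonies into trypticase soy broth, ~5 h standing at 35 °C, adjusted to A625 0.1 (0.5 McFarland), swabbed onto Mueller–Hinton agar. Compounds in 25% methanol/water, 15 µl loaded on 6 mm paper disks; plates ~17 h at 35 °C; inhibition zones recorded, duplicate plates per strain.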
In general terms: In agar diffusion tests the substance spreads into inoculated agar from a disc or well.

The test system of test [2] is Staphylococcus aureus. Put plainly: Antimicrobial activity against Staphylococcus aureus ATCC 6538 at 0.0172 uM after 17 hrs by disk diffusion assay. The following applies: for zone of inhibition at 0.0172 µM: ATCC 6538, 17 h, read-out: IZ. The essentials:
as §1

Test [3] relates to Staphylococcus aureus. Kind of test: Antimicrobial activity against Staphylococcus aureus ATCC 6538 at 0.0344 uM after 17 hrs by disk diffusion assay. The note with it: ATCC 6538, 17 h, read-out: IZ. The essentials: as §1
The subject of test [4] is Staphylococcus aureus. Kind of test: Antimicrobial activity against Staphylococcus aureus ATCC 25923 at 0.00686 uM after 17 hrs by disk diffusion assay. The following applies: ATCC 25923, 17 h, read-out: IZ. The procedure, abridged:
as §1

The test system of test [5] is Staphylococcus aureus. Kind of test: Antimicrobial activity against Staphylococcus aureus ATCC 6538 at 0.00686 uM after 17 hrs by disk diffusion assay. The note with it: ATCC 6538, 17 h, read-out: IZ. The procedure, abridged: as §1
The subject of test [6] is Staphylococcus aureus. Put plainly: Antimicrobial activity against Staphylococcus aureus ATCC 6538 at 0.019 uM after 17 hrs by disk diffusion assay. The following applies: ATCC 6538, 17 h, read-out: IZ. The procedure, abridged:
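Disk diffusion on Mueller–Hinton agar (broth 2.1% w/v, agar 1.7%), following CLSI M2-A8. Inoculum from five fresh trypticase soy agar colonies grown about 5 h standing at 35 °C in trypticase soy broth, then adjusted to A625 0.1 (0.5 McFarland) and swabbed onto plates. Compounds in 25% methanol/water, 15 µl loaded on 6 mm paper disks. Plates incubated about 17 h at 35 °C, inhibition zones recorded, duplicate plates.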

In test [7] the test system is Staphylococcus aureus. Put plainly: Antimicrobial activity against Staphylococcus aureus ATCC 25923 at 0.019 uM after 17 hrs by disk diffusion assay. The note with it: ATCC 25923, 17 h, read-out: IZ. The essentials:
as §1

The subject of test [8] is Staphylococcus aureus. Kind of test: Antimicrobial activity against Staphylococcus aureus ATCC 25923 at 0.0602 uM after 17 hrs by disk diffusion assay. The note with it: ATCC 25923, 17 h, read-out: IZ. The essentials:
as §1

Test [9] has as its system Staphylococcus aureus. Kind of test: Antimicrobial activity against Staphylococcus aureus ATCC 6538 at 0.0602 uM after 17 hrs by disk diffusion assay. The note with it: ATCC 6538, 17 h, read-out: IZ. The essentials:
as §1

For `COC(=O)/C=C(\C)[C@@H](O)[C@@H]1OC[C@H](C/C=C/[C@@H](C)[C@H](C)O)[C@@H](O)[C@H]1O`, the zone of inhibition at 0.0172 µM stood at 13 mm in [1] and 16 mm in [2].

`C/C(=C1\CCOC1=O)[C@@H](O)[C@@H]1OCC[C@@H](O)[C@H]1O`: the result in [1] and in test [2] was inactive.

Turning to `CCOC(=O)/C=C(\C)[C@@H](O)[C@@H]1OC[C@H](C/C=C/[C@@H](C)[C@H](C)O)[C@@H](O)[C@H]1O`, the values for the zone of inhibition at 0.0172 µM in test [1] and in [2] were 21 mm and 22 mm, respectively.

Consider `C/C(=C\C(=O)OCCCCCCCC(=O)N[C@H]1CCCNC1=O)[C@@H](O)[C@@H]1OC[C@H](C/C=C/[C@@H](C)[C@H](C)O)[C@@H](O)[C@H]1O` [THIOMARINOL H], for which the zone of inhibition at 0.0172 µM in [1] was determined as 10 mm; in test [2], 16 mm.

For `C/C(=C\C(=O)O)[C@@H](O)[C@@H]1OC[C@H](C/C=C/[C@@H](C)[C@H](C)O)[C@@H](O)[C@H]1O`, the outcome in [1] and in test [2] was inactive.

In the case of `CCN(CC)C(=O)/C=C(\C)[C@@H](O)[C@@H]1OC[C@H](C/C=C/[C@@H](C)[C@H](C)O)[C@@H](O)[C@H]1O`, in test [3], the zone of inhibition at 0.0344 µM was 15 mm.

With `CCCCCC[C@H]1CO[C@@H]([C@H](O)/C(C)=C/C(=O)OCC)[C@H](O)[C@@H]1O`, the outcome in test [1] and in [2] was inactive.

In the case of `CCCCNC(=O)/C=C(\C)[C@@H](O)[C@@H]1OC[C@H](C/C=C/[C@@H](C)[C@H](C)O)[C@@H](O)[C@H]1O`, the zone of inhibition at 0.0344 µM in [3] was 14 mm.

On to `C/C(=C1/CCOC1=O)[C@@H](O)[C@@H]1OCC[C@@H](O)[C@H]1O`, for which the result in test [1] and in test [2] was inactive.

For `C/C(=C\C(=O)OC(C)C)[C@@H](O)[C@@H]1OC[C@H](C/C=C/[C@@H](C)[C@H](C)O)[C@@H](O)[C@H]1O`, the zone of inhibition at 0.0172 µM in test [1] is 21 mm; in test [2], 22 mm.

For the compound `CN[C@@H]1[C@H](O[C@H]2[C@H](O[C@H]3[C@H](O)[C@@H](O)[C@H](N=C(N)N)[C@@H](O)[C@@H]3N=C(N)N)O[C@@H](C)[C@]2(O)C=O)O[C@@H](CO)[C@H](O)[C@H]1O` [STREPTOMYCIN SULFATE], the values for the zone of inhibition at 0.00686 µM in test [4] and in test [5] were 14 mm and 16 mm, respectively.

Turning to `CC1(C)S[C@@H]2[C@H](NC(=O)Cc3ccccc3)C(=O)N2[C@H]1C(=O)O` [PENICILLIN G SODIUM], the figures for the zone of inhibition at 0.019 µM in test [6] and in test [7] were 40 mm and 32 mm, respectively.

`CCOC(=O)/C=C(\C)[C@@H](O)[C@@H]1OCC[C@@H](O)[C@H]1O`: the outcome in [1] and in test [2] was inactive.

For the compound `C/C(=C\C(=O)OCCCCCCCCC(=O)O)C[C@@H]1OC[C@H](C[C@H]2O[C@@H]2[C@@H](C)[C@H](C)O)[C@@H](O)[C@H]1O` [PSEUDOMONIC ACID A CALCIUM SALT], the zone of inhibition at 0.0172 µM in test [1] worked out at 26 mm; in test [2], 32 mm.

For `CN(C)[C@@H]1C(O)=C(C(N)=O)C(=O)[C@@]2(O)C(O)=C3C(=O)c4c(O)cccc4[C@@](C)(O)[C@H]3C[C@@H]12` [TETRACYCLINE HYDROCHLORIDE], the zone of inhibition at 0.0602 µM turned out to be 29 mm in test [8] and 28 mm in test [9].
